Assay outcomes from PubChem.
Compounds with a hit are over-represented: about 2.2% of the library has one in this group of screens.
rRNA inh HTS: inhibitors of bacterial rRNA selective over humanized ribosomes; AID 720706; GFP signal change (wild-type ribosome), % (concentration not given with the values); hit rate 1.6% among 350,000; E. coli WT GFP vs humanized-ribosome RFP mutants, fluorescence, 24 h; hits give low values; DMSO median 0, no signal -100;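 active means significant combined selectivity score with lowered wild-type GFP, culture density cut under 30%, mutant RFP and density less affected; inactive means any of these conditions unmet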
ERp5 block: inhibitors of human ERp5 | inhibition, % at 9.99 µM | AID 651711 | hit rate 0.05% among 350,000 | ERp5 insulin aggregation, absorbance 650 nm, 90 min | Q15084;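 active means mean replicate inhibition above about 25%, with every replicate also reaching it, limit read from the data, passing the limit was not always enough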
Target sequence (Q15084 whole entry, looked up): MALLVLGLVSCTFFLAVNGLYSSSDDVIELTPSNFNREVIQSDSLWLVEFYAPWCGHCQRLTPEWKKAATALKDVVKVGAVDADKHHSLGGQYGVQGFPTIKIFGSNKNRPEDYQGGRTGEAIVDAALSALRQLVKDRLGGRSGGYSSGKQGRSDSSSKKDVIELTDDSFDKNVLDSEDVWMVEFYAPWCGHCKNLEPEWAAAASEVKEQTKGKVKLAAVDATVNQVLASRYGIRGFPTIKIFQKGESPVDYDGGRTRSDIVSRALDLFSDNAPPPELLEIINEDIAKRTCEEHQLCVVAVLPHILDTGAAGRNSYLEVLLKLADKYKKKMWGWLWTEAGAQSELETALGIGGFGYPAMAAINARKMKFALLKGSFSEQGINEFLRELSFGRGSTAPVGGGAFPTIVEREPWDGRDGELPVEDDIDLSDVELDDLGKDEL
HIV Env fusion: inhibitors of HIV Env-mediated cell fusion | AID 651610 | hit rate 1.1% among 360,000 | HeLa-JRFL Env/CEM21 cell fusion, luciferase | inhibition, % at 12.3 µM;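 active means mean replicate inhibition score of at least 50 and every replicate individually at or above 50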;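 further: 0% = plate neutral controls and 100% = maraviroc near 300 nM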
PDI inh: PDI (human) enzyme inhibition. P07237. PDI insulin aggregation turbidity, A650, 90 min. inhibition, % at 10 µM. hit rate 0.052% among 350,000. AID 588391;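 active means mean inhibition across replicates of 30% or more, whatever share of single replicates reach that level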
PvdQ inh: P. aeruginosa PvdQ acylase inhibition | AID 488965 | purified PvdQ acylase, fluorescence plate reader | hit rate 0.063% among 340,000 | inhibition, % at 10 µM; in the data active means inhibition above about 30%, passing the limit was not always enough;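 further: 0% = vehicle neutral wells and 100% = reference inhibitor wells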
FN deposit inh: fibronectin deposition inhibition; inhibition, % at 12.6 µM; hit rate 0.086% among 350,000; AID 743247; AH1F fibroblasts, Alexa488-fibronectin deposition fluorescence, overnight;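 active means mean inhibition across replicates of 30% or more, regardless of how many single replicates reach that level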;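 further: positive control wells lacked labelled fibronectin entirely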
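test system = AH1F fibroblasts assembling fluorescent fibronectin matrix | quantity = 10000 AH1F cells per well | buffer or medium = DMEM plus 2% serum, read in PBS | doses = single dose, pinned | incubation = 1 h cell attachment, overnight exposure to compound and label | detection = fluorescence at 485 nm excitation, 525 nm emission | read-out basis = inhibition from reduced deposited-fibronectin fluorescence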
Starred values were filed as active, the others as inactive; . = no result given; [ ] = remark or other dose.

SMILES | rRNA inh HTS | ERp5 block | HIV Env fusion | PDI inh | PvdQ inh | FN deposit inh
CCC12C(=O)C(CC)(C(c3ccccc3)=C1c1ccccc1)[C@@H]1C(=O)N(c3ccccc3)C(=O)C12 (some centres not stated) | . | . | . | 0 | -28 | -7
CCOc1ccccc1NC(=O)NNS(=O)(=O)c1cc(C)ccc1C | -21 | 7 | -6 | 0 | 0 | .
C[C@H](CO)N1C[C@H](C)[C@H](CN(C)C(=O)c2ccccc2)OCCCC[C@H](C)Oc2ccc(NC(=O)Nc3ccc4c(c3)OCO4)cc2C1=O | 1 | -2 | 61*[16.7 µM] | . | . | .
O=C(C[C@@H]1C=C[C@@H](NC(=O)CCN2CCCCC2)[C@H](CO)O1)NCc1ccc(Cl)c(Cl)c1 | -1 | 0 | 1[16.7 µM] | . | . | -3
CS(=O)(=O)N1[C@@H]2CN(CC(F)(F)F)C[C@H]1C2c1ccccc1 (some centres not stated) | -4 | . | . | . | . | -4
COc1cccc(C(=O)N2C[C@@H]3[C@H](c4ccccc42)[C@@H](CO)N3Cc2ccccc2Cl)c1 | -18 | 0 | . | . | . | .
Cc1cc(N2CCN(C(c3ccnc4ccccc34)c3nnnn3-c3c(C)cccc3C)CC2)c2ccccc2n1 (configuration not stated) | -26* | 0 | 4 | . | . | 13
CCCC(=O)Nc1ccc2c(c1)OC[C@H](C)N(Cc1ccccc1F)C[C@H](C)[C@@H](OC)CN(C)C2=O | -5 | -3 | . | . | . | 8
O=C(C[C@H]1CC[C@@H]2[C@H](COC[C@H](O)CN2C(=O)c2cccnc2)O1)Nc1ccc(-c2ccccc2)cc1 | 1 | -2 | -6[16.7 µM] | . | . | -1
C/C=C/c1ccc([C@@H]2[C@H](CO)N(C(C)=O)C23CN(C(=O)c2cnccn2)C3)cc1 | 2 | -3 | . | . | . | .
Cc1nc2scc(-c3ccccc3)c2c(=O)o1 | . | . | 39 | 8 | 10 | -1
CC(=O)N(C)C[C@@H]1Oc2ccc(NS(C)(=O)=O)cc2C(=O)N(C)C[C@@H]1C | 1 | . | . | . | . | -15
CC(=O)N(C)C[C@@H]1Oc2cc(-c3ccccc3)ccc2S(=O)(=O)N([C@H](C)CO)C[C@H]1C | -2 | 0 | -12[16.7 µM] | . | . | -2
Cc1ccc(S(=O)(=O)N2c3ccccc3-c3c(ssc3=S)C2(C)C)cc1 | -8 | 3 | 50 | -3 | -8 | -3
NC(=O)c1ccc(NC(=O)COC(=O)C2CC3C=CC2C3)cc1 (configuration not stated) | 2 | -14 | . | 9 | -2 | 0
Cc1ccc(C(=O)Nc2cccc(C(F)(F)F)c2)cc1NC(=O)c1c[nH]c2cc(C(F)(F)F)ccc2c1=O | 4 | 2 | . | 11 | -17 | 2
CCCCN(Cc1ccccc1)S(=O)(=O)c1cc(Br)cc2c1N(C(C)=O)C(C)C2 (configuration not stated) | . | . | 63* | -4 | -8 | -1
COC(=O)N1[C@H](C)C=C[C@]1(Cc1ccccc1)C(=O)NCCCNc1ncc(C(F)(F)F)cc1Cl | -10 | -5 | 103* | 6 | -14 | 4
C[C@@H]1CN([C@H](C)CO)C(=O)c2cc(/C=C/c3ccccc3)cnc2O[C@H]1CN(C)S(=O)(=O)c1ccccc1F | -8 | 1 | 12[16.7 µM] | . | . | -10
CCOC(=O)CCCCCC(=O)Nc1ccc2c(c1)C(=O)N([C@@H](C)CO)C[C@H](C)[C@H](CN(C)S(C)(=O)=O)O2 | 1 | . | . | . | . | .
CCN(CC)CC(=O)Nc1sc(C)c(C)c1C(=O)c1ccc(C)cc1 | -24* | -1 | 8 | -2 | -7 | 13
N#CC(Sc1ccccn1)c1ccc(Cl)cc1Cl (configuration not stated) | -21* | 1 | -7 | -6 | 29 | -2
CCOc1ccccc1CN1[C@@H](c2ccc(OC)cc2)CC(C(=O)OC)(C(=O)OC)[C@H]1c1ccccc1 | 26 | -3 | 61* | . | . | .
CC(=O)c1cccc(NC(=O)COC(=O)c2n[nH]c3ccccc23)c1 | -23* | 2 | -3 | -3 | -15 | .
C=C1C(=O)c2sccc2C(c2ccc(OC)c(OC)c2)C1COC(C)=O (configuration not stated) | -25* | 0 | -51 | -7 | 8 | 28
Cc1ccc(CN=c2c([N+](=O)[O-])nn(-c3cccc(Cl)c3)n2O)cc1 | -24* | -5 | -8 | -4 | 3 | 6
Cc1ccc(C(=O)C2CCN(CC(=O)Nc3nc(C)cs3)CC2)cc1 | -22* | -3 | . | 11 | 0 | .
COC(=O)[C@]12C[C@H](CC(=O)NCCCN3CCCC3=O)C(=O)N(CCC3=CCCCC3)C1=C[C@H](C(C)(C)C)O[C@@H]2C | -8 | 5 | 45 | . | . | -13
